Test results as given in ChEMBL document CHEMBL4118256, “Second Generation of Mannich Base-Type Derivatives with in Vivo Activity against Trypanosoma cruzi” (J Med Chem, 2018).
Calls of active or inactive are those of the source. The calls are words filed in the database; no cut-off is given here.

What was measured:
[1] = test system: Trypanosoma cruzi; assay: (§1) Antitrypanosomal activity against Trypanosoma cruzi MHOM/Pe/2011/Arequipa DTU 5 trypamastigotes infected in Balb/c mouse assessed as reduction in parasitaemia reactivation in esophagus tissue at 100 mg/kg, po pretreated once daily for 5 consecutive days starting from day 75 post infection followed by cyclophosphamide-induced immunosuppression on day 100 post infection every 4 days for a maximum of 3 doses measured on day 127 post infection by PCR method; type: functional; set-up: scale not given: the % may be the effect or the level left
Outline: (§2)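 Necropsy on day 127 pi after oral treatment and cyclophosphamide immunosuppression. Tissue DNA was amplified by PCR targeting the ~300 bp T. cruzi SOD gene, 200 nM each primer, 30 cycles with 55.5 °C annealing. Products run on 2 % agarose; positive organs counted out of six mice.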

[2] = test system: Trypanosoma cruzi; assay: as §1, with “adipose” for “esophagus”, “10” for “75”; type: functional; set-up: scale not given: the % may be the effect or the level left; conditions: pooled result: one value given for 9 cell lines, strains, targets or settings; outline: as §2
[3] = test system: Trypanosoma cruzi; assay: as §1, with “stomach” for “esophagus”; type: functional; set-up: scale not given: the % may be the effect or the level left
[4] = test system: Mus musculus; assay: Cardiotoxicity in Balb/c mouse infected with Trypanosoma cruzi MHOM/Pe/2011/Arequipa DTU 5 trypamastigotes assessed as decrease in serum LDH level at […], po once daily for 5 consecutive days starting from day 10 post infection measured on day 16 post infection by biochemical analysis relative to control; type: toxicity, organism-based; set-up: scale not given: the % may be the effect or the level left; conditions: in vivo
Outline: (§3)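 Serum clinical chemistry in Arequipa-infected female BALB/c mice. Oral 20 mg·kg-1 per day for 5 days, started day 10 or day 75 pi. Samples taken at day 16 pi or day 81 pi, and on necropsy day. Markers: CK-MB and LDH (U/L), AST, ALT and alkaline phosphatase (U/L), total bilirubin. Results scored relative to infected untreated controls; uninfected reference n = 15.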

[5] = test system: Trypanosoma cruzi; assay: as §1, with “heart” for “esophagus”; type: functional; set-up: scale not given: the % may be the effect or the level left; outline: as §2
[6] = test system: Mus musculus; assay: (§4) Cardiotoxicity in Balb/c mouse infected with Trypanosoma cruzi MHOM/Pe/2011/Arequipa DTU 5 trypamastigotes assessed as change in ratio of creatine kinase in muscle to brain at 20 mg/kg, po once daily for 5 consecutive days starting from day 10 post infection measured on day 16 post infection by biochemical analysis relative to control; type: toxicity, organism-based; conditions: in vivo; outline: as §3
[7] = test system: Mus musculus; assay: as §4, with “Hepatotoxicity” for “Cardiotoxicity”, “increase” for “change”, “serum AST” for “creatine kinase in muscle”, “GOT level” for “brain”, “75” for “10”, “127” for “16”; type: toxicity, organism-based; conditions: in vivo
[8] = test system: Trypanosoma cruzi; assay: as §1, with “in adipose” for “in esophagus”, “at 20” for “at 100”; type: functional; set-up: scale not given: the % may be the effect or the level left; conditions: pooled result: one value given for 9 cell lines, strains, targets or settings; outline: as §2
[9] = test system: Mus musculus; assay: (§5) Nephrotoxicity in Balb/c mouse infected with Trypanosoma cruzi MHOM/Pe/2011/Arequipa DTU 5 trypamastigotes assessed as decrease in urea level in serum at 20 mg/kg, po once daily for 5 consecutive days starting from day 10 post infection measured on day 127 post infection by biochemical analysis relative to control; type: toxicity, organism-based; set-up: scale not given: the % may be the effect or the level left; conditions: in vivo
[10] = test system: Mus musculus; assay: Toxicity in Balb/c mouse assessed as death at 20 mg/kg, po once daily for 5 consecutive days starting from day 75 post infection; type: organism-based; conditions: in vivo
Outline: (§6)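 Female BALB/c mice (8-10 weeks, 20-25 g), groups of six, infected i.p. with 5 x 10^5 Arequipa bloodstream trypomastigotes. Dosing was oral, 20 mg·kg-1 per day for 5 days, given as a 2 mg·mL-1 suspension in 5% DMSO/0.5% hydroxypropyl methylcellulose. Treatment started day 10 pi (acute phase) or day 75 pi (chronic phase). Deaths and body-mass loss were monitored during and after treatment.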

[11] = test system: Mus musculus; assay: as §5, with “16” for “127”; type: toxicity, organism-based; set-up: scale not given: the % may be the effect or the level left; conditions: in vivo
[12] = test system: Trypanosoma cruzi; assay: as §1, with “in heart” for “in esophagus”, “at 20” for “at 100”, “day 10” for “day 75”; type: functional; set-up: scale not given: the % may be the effect or the level left; outline: as §2
[13] = test system: Mus musculus; assay: as §5, with “Cardiotoxicity” for “Nephrotoxicity”, “change” for “decrease in urea level”, “serum LDH level” for “serum”; type: toxicity, organism-based; conditions: in vivo; outline: as §3
[14] = test system: Mus musculus; assay: Cardiotoxicity in Balb/c mouse infected with Trypanosoma cruzi MHOM/Pe/2011/Arequipa DTU 5 trypamastigotes assessed as decrease in serum LDH level at 20 mg/kg, po once daily for 5 consecutive days starting from day 75 post infection measured on day 81 post infection by biochemical analysis relative to control; type: toxicity, organism-based; set-up: scale not given: the % may be the effect or the level left; conditions: in vivo; outline: as §3
[15] = test system: Trypanosoma cruzi; assay: as §1, with “in Ig-G level” for “in parasitaemia reactivation”, “in serum” for “in esophagus tissue”, “at 20” for “at 100”, “by ELISA” for “by PCR method”; type: functional, organism-based
Outline: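 Female BALB/c mice (8-10 weeks, 20-25 g), six per group, infected i.p. with 5 x 10^5 Arequipa bloodstream trypomastigotes. Compound was given orally once daily for 5 days from day 10 or day 75 pi, at 20 mg·kg-1 per day in 5 % DMSO/0.5 % HPMC. Anti-T. cruzi IgG in serum was measured by ELISA with Fe-SOD antigen, read as OD 490 nm.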

[16] = test system: Trypanosoma cruzi; assay: Antitrypanosomal activity against Trypanosoma cruzi MHOM/Pe/2011/Arequipa DTU 5 trypamastigotes infected in Balb/c mouse assessed as reduction in parasitaemia level at 20 mg/kg, po once daily for 5 consecutive days starting from day 10 post infection measured on day 23 post infection by Neubauer chamber method relative to control; type: functional; set-up: scale not given: the % may be the effect or the level left
Outline: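 Six female BALB/c mice per group, infected i.p. with 5 x 10^5 Arequipa bloodstream trypomastigotes in PBS. Oral dosing once daily for 5 days from day 10 pi, 20 mg·kg-1 per day in aqueous 5 % DMSO/0.5 % HPMC, vehicle to controls. Blood trypomastigotes counted in a Neubauer chamber (parasites·mL-1); means ± SD.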

[17] = test system: Mus musculus; assay: Toxicity in Balb/c mouse assessed as death at 20 mg/kg, po once daily for 5 consecutive days starting from day 10 post infection; type: organism-based; conditions: in vivo; outline: as §6
[18] = test system: Trypanosoma cruzi; assay: Antitrypanosomal activity against Trypanosoma cruzi MHOM/Pe/2011/Arequipa DTU 5 epimastigotes assessed as effect on parasite glycolytic pathway by measuring decrease in succinate excretion at IC25 after 72 hrs by 1H NMR method; type: functional, organism-based
Outline: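 Arequipa epimastigotes exposed at IC25 for 72 h alongside an untreated control. Excreted catabolites were analysed by 1H NMR, and each peak is reported as % variation versus the control. Three separate determinations.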

[19] = test system: Mus musculus; assay: as §5, with “as increase” for “as decrease”, “in uric acid” for “in urea”, “at […]” for “at 20”; type: toxicity, organism-based; conditions: in vivo
[20] = test system: Mus musculus; assay: as §5, with “Hepatotoxicity in” for “Nephrotoxicity in”, “as increase” for “as decrease”, “in ratio of serum ALT to GPT” for “in urea”, “level” for “level in serum”, “at […]” for “at 20”; type: toxicity, organism-based; conditions: in vivo
[21] = test system: Mus musculus; assay: Hepatotoxicity in Balb/c mouse infected with Trypanosoma cruzi MHOM/Pe/2011/Arequipa DTU 5 trypamastigotes assessed as increase in ratio of serum AST to GOT level at […], po once daily for 5 consecutive days starting from day 10 post infection measured on day 16 post infection by biochemical analysis relative to control; type: toxicity, organism-based; conditions: in vivo
[22] = test system: Mus musculus; assay: as §5, with “at […]” for “at 20”, “day 75” for “day 10”; type: toxicity, organism-based; set-up: scale not given: the % may be the effect or the level left; conditions: in vivo

COc1ccc(C(=O)CCN2CCN(c3ccc(Cl)cc3)CC2)cc1
Activity [1]: 78%
Activity [2]: 89%
Activity [3]: 78%
Activity [4]: <= 20%
Activity [5]: 78%

O=C(Cn1ccnc1[N+](=O)[O-])NCc1ccccc1 [BENZNIDAZOLE]
Activity [6]: < 10%
Activity [7]: <= 10%
Activity [8]: 55%
Activity [9]: <= 30%
Activity [10]: Non-Toxic
Activity [11]: <= 30%
Activity [12]: 33%
Activity [13]: < 10%
Activity [14]: <= 30%
Activity [15]: Active
Activity [16]: 70%
Activity [17]: Non-Toxic

COc1ccc(C(=O)CCN2CCN(c3ccc(F)cc3)CC2)cc1
Activity [18]: Active
Activity [19]: <= 10%

COc1ccc(C(=O)CCN2CCN(c3ccc([N+](=O)[O-])cc3)CC2)cc1
Activity [20]: <= 30%
Activity [21]: > 40%
Activity [22]: <= 10%
